Assay results published in ChEMBL document CHEMBL3576784, “Azolylthioacetamide: A Highly Promising Scaffold for the Development of Metallo-β-lactamase Inhibitors” (ACS Med Chem Lett, 2015).
Activity calls are given as the source filed them. No cut-off for these calls is given here.

Experiments:
[1] = biological target: Metallo-beta-lactamase type 2 (Bacteroides fragilis) (UniProt P25910); test: Inhibition of Bacteroides fragilis metallo-beta-lactamase CcrA expressed in Escherichia coli BL21(DE3) up to 10 uM using cefazolin V substrate pre-incubated for 30 mins by Lineweaver-Burk plot method
[2] = Inhibition of metallo-beta-lactamase NDM1 (unknown origin) expressed in Escherichia coli BL21(DE3) up to 10 uM using cefazolin V substrate pre-incubated for 30 mins by Lineweaver-Burk plot method
[3] = biological target: Beta-lactamase L1 (Stenotrophomonas maltophilia) (UniProt P52700); test: Inhibition of Stenotrophomonas maltophilia metallo-beta-lactamase L1 expressed in Escherichia coli BL21(DE3) up to 10 uM using cefazolin V substrate pre-incubated for 30 mins by Lineweaver-Burk plot method
[4] = biological target: Beta-lactamase L1 (Stenotrophomonas maltophilia) (UniProt P52700); test: Inhibition of Stenotrophomonas maltophilia metallo-beta-lactamase L1 expressed in Escherichia coli BL21(DE3) assessed as cefalexin V antimicrobial MIC incubated at 37 degC for 12 hrs by macrodilution (tube) broth method (reference value: 8 ug/mL)
In short: (§1)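 β-Lactam antibiotic MIC (μg/mL) against E. coli BL21(DE3) carrying plasmids pMSZ02-CcrA, pET26b-NDM-1, pET26b-ImiS or pET26b-L1. Measured with and without test compound at 16 μg/mL.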

[5] = Inhibition of metallo-beta-lactamase NDM1 (unknown origin) expressed in Escherichia coli BL21(DE3) assessed as cefalexin V antimicrobial MIC incubated at 37 degC for 12 hrs by macrodilution (tube) broth method (reference value: 4 ug/mL); in short: as §1
[6] = biological target: Metallo-beta-lactamase type 2 (Bacteroides fragilis) (UniProt P25910); test: Inhibition of Bacteroides fragilis metallo-beta-lactamase CcrA expressed in Escherichia coli BL21(DE3) assessed as cefalexin V antimicrobial MIC incubated at 37 degC for 12 hrs by macrodilution (tube) broth method (reference value: 4 ug/mL); in short: as §1
[7] = biological target: Beta-lactamase (Aeromonas veronii) (UniProt O31272); test: Inhibition of Aeromonas veronii metallo-beta-lactamase ImiS expressed in Escherichia coli BL21(DE3) assessed as imipenem antimicrobial MIC incubated at 37 degC for 12 hrs by macrodilution (tube) broth method; in short: as §1
[8] = biological target: T1, Beta-lactamase IMP-1 (Pseudomonas aeruginosa) (UniProt Q8G9Q0); test: Inhibition of Pseudomonas aeruginosa metallo-beta-lactamase IMP1 expressed in Escherichia coli BL21(DE3) assessed as imipenem antimicrobial MIC incubated at 37 degC for 12 hrs by macrodilution (tube) broth method (reference value: […] ug/mL)
T1 sequence (whole entry): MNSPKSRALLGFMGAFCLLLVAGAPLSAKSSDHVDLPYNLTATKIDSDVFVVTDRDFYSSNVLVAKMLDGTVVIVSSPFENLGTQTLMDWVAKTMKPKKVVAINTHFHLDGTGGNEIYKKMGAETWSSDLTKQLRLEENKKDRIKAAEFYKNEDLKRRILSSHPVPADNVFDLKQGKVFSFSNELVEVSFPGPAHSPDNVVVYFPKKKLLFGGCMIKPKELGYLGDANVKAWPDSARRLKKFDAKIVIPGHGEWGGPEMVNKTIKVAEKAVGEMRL

[9] = test system: Klebsiella pneumoniae; test: Inhibition of Klebsiella pneumoniae metallo-beta-lactamase expressed in Escherichia coli BL21(DE3) assessed as imipenem antimicrobial MIC incubated at 37 degC for 12 hrs by macrodilution (tube) broth method

Metallo-beta-lactamase type 2 (Bacteroides fragilis), sequence (P25910 whole entry): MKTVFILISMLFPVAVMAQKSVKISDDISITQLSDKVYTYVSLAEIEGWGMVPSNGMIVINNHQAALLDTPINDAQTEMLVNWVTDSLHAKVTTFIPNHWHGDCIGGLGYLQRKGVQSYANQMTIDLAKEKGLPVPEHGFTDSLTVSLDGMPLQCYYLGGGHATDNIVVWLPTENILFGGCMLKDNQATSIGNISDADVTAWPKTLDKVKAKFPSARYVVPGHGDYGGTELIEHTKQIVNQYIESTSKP
Beta-lactamase (Aeromonas veronii), sequence (O31272 as listed by the source): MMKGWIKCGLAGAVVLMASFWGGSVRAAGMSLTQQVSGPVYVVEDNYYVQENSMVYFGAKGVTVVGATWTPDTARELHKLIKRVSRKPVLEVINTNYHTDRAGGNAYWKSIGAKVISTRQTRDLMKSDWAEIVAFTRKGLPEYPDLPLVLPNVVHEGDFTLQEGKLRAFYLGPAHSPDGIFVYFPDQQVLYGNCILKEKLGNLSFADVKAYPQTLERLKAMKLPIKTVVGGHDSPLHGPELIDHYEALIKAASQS
Beta-lactamase L1 (Stenotrophomonas maltophilia), sequence (P52700 34-290 limits assumed): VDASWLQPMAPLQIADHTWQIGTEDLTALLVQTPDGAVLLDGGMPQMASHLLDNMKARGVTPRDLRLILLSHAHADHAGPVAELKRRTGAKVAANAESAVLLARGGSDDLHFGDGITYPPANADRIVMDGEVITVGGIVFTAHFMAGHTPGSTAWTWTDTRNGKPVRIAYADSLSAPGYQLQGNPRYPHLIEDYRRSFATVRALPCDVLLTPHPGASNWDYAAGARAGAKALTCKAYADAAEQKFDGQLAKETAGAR

| inhibition [1] | inhibition [2] | inhibition [3] | MIC [4] [µg/mL] | MIC [5] [µg/mL] | MIC [6] [µg/mL] | MIC [7] [µg/mL] | MIC [8] [µg/mL] | MIC [9] [µg/mL] | SMILES |
| --- | --- | --- | --- | --- | --- | --- | --- | --- | --- |
| inactive | inactive | inactive | > 128 | 4 | 0.25 | < 0.125 | < 0.125 | 0.5 | O=C(CSc1nnc(-c2ccccc2C(=O)O)[nH]1)Nc1ccccc1[N+](=O)[O-] |
| inactive | inactive | inactive | 8 | 4 | < 0.125 | 0.5 | 0.25 | 0.5 | O=C(CSc1nnc(-c2ccccc2C(=O)O)[nH]1)Nc1ccc(Cl)cc1 |
| inactive | inactive | inactive | 8 | 4 | 4 | 1 | 0.25 | 0.5 | O=C(CSc1nnc(-c2ccccc2C(=O)O)[nH]1)Nc1ccccc1 |
| inactive | inactive | inactive | 16 | 4 | 2 | 0.5 | 0.25 | 0.5 | O=C(CSc1nnc(-c2ccccc2C(=O)O)[nH]1)Nc1ccc([N+](=O)[O-])cc1 |
| inactive | inactive | inactive | 8 | 4 | 2 | 0.25 | < 0.125 | 0.5 | O=C(CSc1nnc(-c2ccccc2C(=O)O)[nH]1)Nc1cccc([N+](=O)[O-])c1 |
| inactive | inactive | inactive | 64 | 4 | 0.5 | < 0.125 | < 0.125 | 0.5 | O=C(CSc1nnc(-c2ccccc2C(=O)O)[nH]1)Nc1cccc(Cl)c1 |
| inactive | inactive | inactive | 64 | 4 | 2 | 0.25 | < 0.125 | 0.5 | O=C(CSc1nnc(-c2ccccc2C(=O)O)[nH]1)Nc1ccccc1Cl |

The remaining lines, values behind:

| SMILES | inhibition [1] | inhibition [2] | inhibition [3] | MIC [4] [µg/mL] | MIC [5] [µg/mL] | MIC [6] [µg/mL] | MIC [7] [µg/mL] | MIC [8] [µg/mL] | MIC [9] [µg/mL] |
| --- | --- | --- | --- | --- | --- | --- | --- | --- | --- |
| O=C(O)CCc1nnc(SCC(=O)Nc2nc3ccccc3[nH]2)[nH]1 | inactive | inactive | inactive | – | – | – | – | – | – |
| O=C(O)CCc1nnc(SCC(=O)Nc2nc3ccccc3s2)[nH]1 | inactive | inactive | inactive | – | – | – | – | – | – |
| O=C(CSc1nnc(-c2ccccc2C(=O)O)[nH]1)Nc1nc2ccccc2s1 | inactive | inactive | inactive | 8 | 4 | < 0.125 | 1 | < 0.125 | 0.5 |
| O=C(CSc1nnc(-c2ccccc2C(=O)O)[nH]1)NCc1ccccc1 | inactive | inactive | inactive | 16 | 4 | 4 | 1 | < 0.125 | 0.5 |
| O=C(O)CCCc1nnc(SCC(=O)Nc2nc3ccccc3[nH]2)[nH]1 | inactive | inactive | inactive | – | – | – | – | – | – |
| O=C(O)CCc1nnc(SCC(=O)Nc2ccc(Cl)cc2)[nH]1 | inactive | inactive | inactive | – | – | – | – | – | – |
| O=C(CSc1nnc(-c2ccccc2C(=O)O)[nH]1)Nc1nc2ccccc2[nH]1 | inactive | inactive | inactive | 8 | 4 | 4 | 1 | 0.25 | 0.5 |
| O=C(O)CCc1nnc(SCC(=O)Nc2ccccc2)[nH]1 | inactive | inactive | inactive | – | – | – | – | – | – |
